In publication PMC7814360 (Investigative Ophthalmology & Visual Science, 2021):
Ends that are not written are not given here.

Tests used:
HRECs [1] = assay: Cell migration; assay type: cell-based, human; settings: 25 ng/mL VEGF; 200 µM H-KI20 or H-KI20S, or 12.5 mg/mL bevacizumab; 12 hours; three independent assays
HRECs [2] = assay: Tube formation assay on Matrigel; assay type: cell-based, human; settings: 25 ng/mL VEGF, three independent assays
In short: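 About 2 × 10^4 HRECs were seeded on Matrigel-precoated wells, with or without 25 ng/mL VEGF, alongside test peptides or Avastin. Incubation was at 37°C for four hours per methods (three hours per legend). Three random fields per well were photographed, and total tube length and branch points were quantified by ImageJ. Three independent assays; means ± SEM.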

HRECs [3] = assay: Cellular uptake, flow cytometry quantitative analysis; assay type: in vitro ADME, human; settings: 200 µM, three independent assays
In short: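 HRECs were seeded at 1 × 10^6 on a 30-mm plate. At confluence they were exposed to FITC-labeled test peptide at 200 μM in complete medium for 30 min, 1, 6, 12 and 24 h. Cells were washed, trypsinized, resuspended in PBS and kept dark. FITC-positive cell number and mean fluorescence intensity were read by flow cytometry. Three independent assays; means ± SEM.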

JNK2 = JNK2 (Homo sapiens, UniProt P45984); assay: Surface plasmon resonance; assay type: binding
In short: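 SPR was run on a Biacore T200. The chip was conditioned with 500 mM EDTA and 100 mM NaOH. Recombinant human JNK2 at 27.5 μg/mL was captured on an NTA chip at 10 μL/min. Serial peptide concentrations were injected in PBS with 0.05% Tween-20, pH 7.4, at 25°C (association 120 s, dissociation 180 s). Double reference subtraction was applied, then a global Langmuir 1:1 fit.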

[4] = Quantification of H-KI20 in ocular tissues after topical instillation; assay type: in vivo; settings: mouse CNV model, 0.5, 1 and 3 hours after topical instillation, PRM
In short: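 Choroidal neovascularization was induced in adult C57BL/6J mice with four 532-nm laser burns (100 ms, 50 μm, 120 mW) around the optic disc. On day 7, 6 μL of FITC-labeled test peptide (2 mM) was instilled topically six times at 10-min intervals (n = 3 per group). At 0.5, 1 and 3 h, sclera–choroid–RPE complex and retina were trypsin-digested. A 100 ng/mL stable-isotope-labeled internal standard was spiked in, and samples were quantified by nano-UPLC–Orbitrap PRM.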

[5] = Stability assay of H-KI20 in aqueous solutions; assay type: physicochemical; settings: 200 µg/mL, HPLC
HRECs [6] = assay: Cytotoxicity, MTS; assay type: cell-based, human; settings: H-KI20 at different concentrations; three independent assays
In short: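 HRECs were seeded in 96-well plates at […]. They were treated with VEGF or test peptide, and viability was read by MTS following the manufacturer's protocol.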

HRECs [7] = assay: High-content image analysis, cell roundness; assay type: cell-based, human; settings: H-KI20 alone, 30 hours, Operetta HCA, interval 0.5 h
In short: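 About 3 × 10^4 HRECs/well were plated in 12-well plates and allowed to attach overnight. Test compound was added 2 h before imaging. Cells were imaged live in an Operetta high-content system for […] at 0.5-h intervals. Roundness is a shape index normalized to 1.0 for a perfect circle, decreasing for elongated or irregular cells.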

retina = assay: Histologic examination of retina after intravitreal injection; assay type: in vivo, mouse; settings: 50 or 75 mM H-KI20 intravitreal, five days later, mice
[8] = system: cornea neovascularization; settings: topical application of high concentrations; cited from earlier work

Chain of JNK2 (P45984 whole entry): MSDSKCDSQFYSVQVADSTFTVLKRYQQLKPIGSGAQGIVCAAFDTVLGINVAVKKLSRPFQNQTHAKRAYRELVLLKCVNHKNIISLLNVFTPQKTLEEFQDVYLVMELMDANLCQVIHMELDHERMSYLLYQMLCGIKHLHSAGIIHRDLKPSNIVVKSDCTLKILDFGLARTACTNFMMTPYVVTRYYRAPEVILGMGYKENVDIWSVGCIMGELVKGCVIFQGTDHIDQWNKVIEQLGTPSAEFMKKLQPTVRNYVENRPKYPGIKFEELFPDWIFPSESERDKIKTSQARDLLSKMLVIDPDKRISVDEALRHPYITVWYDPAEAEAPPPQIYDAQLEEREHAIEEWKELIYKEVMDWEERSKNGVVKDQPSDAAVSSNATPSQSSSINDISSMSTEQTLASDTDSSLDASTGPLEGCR

Substance: Bevacizumab [Avastin]
- migration of VEGF-stimulated HRECs (wound closure) (HRECs [1]): inhibited the migration of cells significantly
- VEGF-induced tube formation (tube length and branch points) (HRECs [2]): significantly inhibited

Substance: FITC-H-KI20: FITC-labeled H-KI20 used to test cellular permeability (IIGKGRSYKGTVSITKSGIK; also: FITC-labeled, site not given here)
- mean fluorescence intensity (MFI) compared with untreated cells (HRECs [3]; 30 minutes): 217 fold
- MFI after 24 hours compared with that after 30 minutes (HRECs [3]; 24 hours vs 30 minutes): 3.67 fold

Substance: IIGKGRSYKGTVSITKSGIK [H-KI20]
- Kd (JNK2): 83.7 µM
- persistence of concentration in ocular tissues after topical instillation [4]: maintained for at least three hours
- stability at 4°C compared with 37°C ([5]; BSS, PBS and HBS, n = 4 or 5): more stable
- stability in H2O and PBS ([5]; H2O and PBS pH 7.4, 37°C, incubation for 24 or 48 hours): partially degraded
- cytotoxicity / proliferation of HRECs (MTS) (HRECs [6]): no effect on the proliferation of HRECs
- cell roundness (HRECs [7]): no effect on the roundness of cells
- retinal histology (HE) after intravitreal injection (retina): All layers of the retina were normal and intact, without edema or inflammatory or immune reactions
- cell ultrastructure of cornea and conjunctiva [8]: no effect on the cell ultrastructure of cornea and conjunctiva
